Data on 24 compounds can be found in ChEMBL document CHEMBL1122944, “The histamine H2 receptor agonist impromidine: synthesis and structure-activity considerations” (J Med Chem, 1985).

Experiment [1] deals with Histamine H2 receptor (Cavia porcellus) (UniProt P47747). In words: Percent maximum response against histamine H2 receptor in guinea pig atrium was evaluated. It is filed as tissue-based. To be noted: Cardiac atrium. The gist of the method:
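Isolated guinea pig atrium under 400-mg tension with propranolol (0.5 μM). Complete cumulative dose-response curves to histamine and test agonist, up to 781 μM, used to find the maximum response obtainable, expressed relative to histamine.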

Experiment [2] shares this target. In words: Agonistic activity against histamine H2 receptor in guinea pig atrium (potency relative to histamine =1). To be noted: Cardiac atrium. The class given is functional, tissue-based. The gist of the method:
(§1)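 Isolated guinea pig atrium, muscle under 400-mg tension, propranolol (0.5 μM) present. Agonist tested up to 781 μM (0.1% histamine) by cumulative dose-response curves. Potency relative to histamine taken from concentrations giving 50% of maximal response; selected compounds by 2 + 2 Latin square parallel-line assay against histamine.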

Experiment [3] concerns the target T1, Histamine H2 receptor (Cavia porcellus, UniProt P47747). In words: Antagonistic activity against H2 receptor in guinea pig. Particulars: read-out: pA2 (converted). It is filed as functional.
For experiment [4], the target named is Histamine H2 receptor (Cavia porcellus) (UniProt P47747). Put plainly: Agonistic activity against histamine H2 receptor in guinea pig atrium(potency relative to histamine =1). The class given is functional, tissue-based. Particulars: Cardiac atrium. The essentials: as §1
In experiment [5] the target is T1, Histamine H2 receptor. In words: Antagonistic activity against H2 receptor in guinea pig was evaluated. The class given is functional. Particulars: read-out: pA2 (converted). The gist of the method: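 Guinea pig atrium under 400-mg tension with propranolol (0.5 μM). Histamine concentrations giving half-maximal response measured with and without several antagonist concentrations (B). K_B = B/(x − 1), x being the concentration ratio; pA2 = −log K_B.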

The target in experiment [6] is Histamine H2 receptor (Cavia porcellus) (UniProt P47747). Particulars: Cardiac atrium.

Sequence of Histamine H2 receptor (Cavia porcellus) (P47747 whole entry): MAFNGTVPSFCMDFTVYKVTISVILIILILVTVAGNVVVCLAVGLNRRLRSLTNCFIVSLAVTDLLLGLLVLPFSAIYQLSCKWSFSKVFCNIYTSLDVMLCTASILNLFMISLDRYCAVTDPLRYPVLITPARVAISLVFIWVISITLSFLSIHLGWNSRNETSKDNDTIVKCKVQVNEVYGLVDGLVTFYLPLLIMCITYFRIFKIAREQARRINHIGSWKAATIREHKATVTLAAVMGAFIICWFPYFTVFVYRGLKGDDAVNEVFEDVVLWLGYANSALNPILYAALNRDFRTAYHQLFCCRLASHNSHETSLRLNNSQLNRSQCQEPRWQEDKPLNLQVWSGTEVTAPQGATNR
T1 sequence (P47747 whole entry): as above

In the case of `C/N=C(\N)NCCCCc1c[nH]cn1`, the Max response in experiment [1] was determined as 46%. Further, the Potency in experiment [2] was found to be 0.074. Moreover, on Histamine H2 receptor [3], the Kb is 100 µM.
`CSC(=N)NCCSCc1[nH]cnc1C`: the Kb on Histamine H2 receptor [3] was 6.92 µM.
For the compound `N=C(NCCCc1c[nH]cn1)NCCCc1nccs1`, the Max response in experiment [1] came out at 87%. In experiment [2], this compound showed a Potency of 26.6.
In the case of `CC1=NN(c2ccc([N+](=O)[O-])cc2)C(=O)C1[N+](=O)[O-].Cc1[nH]cnc1CSCC/N=C(\N)NCCCc1cn(C)cn1`, the Max response in experiment [1] was 11%. The same compound came in with a Potency in experiment [2] of 0.007. Further, the Kb at Histamine H2 receptor [3] was 1.58 µM.
With `C/N=C(\N)NCCSCc1c[nH]cn1`, the Kb at Histamine H2 receptor [3] is 41.7 µM.
Compound `N=C(NCCCc1c[nH]cn1)NCCSCc1nccs1` returned a Max response in experiment [1] of 91%. This compound also came in with a Potency in experiment [2] of 24.4.
Regarding `C/N=C(\N)NCCCc1nccs1`, the Kb on Histamine H2 receptor [3] is 63.1 µM.
`C/N=C(\N)NCCCc1c[nH]cn1` displayed a Max response in experiment [1] of 62%. In experiment [2], this compound had a Potency of 0.2. The Kb at Histamine H2 receptor [3] is 12.6 µM.
Regarding `Cc1[nH]cnc1CSCCNC(=N)NCCSCc1nc[nH]c1C`, the Kb at Histamine H2 receptor [3] is 0.214 µM.
For the compound `CC1=NN(c2ccc([N+](=O)[O-])cc2)C(=O)C1[N+](=O)[O-].CN/C(=N\CCCc1c[nH]cn1)NCCSCc1[nH]cnc1C`, in experiment [1], the Max response amounted to 91%. For the same compound, the Potency in experiment [4] is 0.062.
For the compound `C/[S+]=C(/NCCCc1c[nH]cn1)NCCSCc1[nH]cnc1C`, at Histamine H2 receptor [5], the Kb was 17.8 µM. This compound returned a Potency in experiment [6] of 0.01.
For `CC1=NN(c2ccc([N+](=O)[O-])cc2)C(=O)C1[N+](=O)[O-].Cc1[nH]cnc1CSCC/N=C(\N)NCCc1c[nH]cn1`, in experiment [1], the Max response was determined as 100%. This compound returned a Potency in experiment [2] of 1.93.
For the compound `CSC(=N)NCCCc1c[nH]cn1`, in experiment [1], the Max response turned out to be 23%. In experiment [2], this compound gave a Potency of 0.1. Besides, the Kb on Histamine H2 receptor [3] is 25.1 µM.
Consider `Cc1[nH]cnc1CSCC/N=C(\N)SCCCc1c[nH]cn1`, for which the Kb on Histamine H2 receptor [3] is 3.31 µM.
Consider `Cc1nc[nH]c1CSCCNC(=O)NCCCc1cnc[nH]1`, for which the Kb on Histamine H2 receptor [3] was 6.31 µM.
`Cc1nc[nH]c1CSCCNC(=S)NCCCc1cnc[nH]1`: on Histamine H2 receptor [3], the Kb was 1.2 µM.
Same read-out and setting: for `C/N=C(\N)NCCSCc1[nH]cnc1C` the value was 16.2 µM.
`C/N=C(\N)NCCc1c[nH]cn1`: the Max response in experiment [1] is 62%. Further, the Potency in experiment [4] was found to be 0.01. Also, the Kb on Histamine H2 receptor [3] is greater than 501 µM.
In experiment [1], `CC1=NN(c2ccc([N+](=O)[O-])cc2)C(=O)C1[N+](=O)[O-].N=C(NCCCc1c[nH]cn1)NCCCc1c[nH]cn1` yielded a Max response of 100%. This compound gave a Potency in experiment [2] of 4.83.
Turning to `N=C(NCCCc1c[nH]cn1)NCCSCc1c[nH]cn1`, the Max response in experiment [1] turned out to be 95%. The compound also gave a Potency in experiment [2] of 5.38.
For the compound `Cc1[nH]cnc1CSCC/N=C(\N)NCCCCc1c[nH]cn1`, the Max response in experiment [1] stood at 20%. In experiment [2], the Potency is 0.83. The Kb on Histamine H2 receptor [3] was 1.15 µM.
For `N=C(NCCCCc1c[nH]cn1)NCCCc1c[nH]cn1`, in experiment [1], the Max response is 85.5%. In addition, the Potency in experiment [2] came out at 12.3.
`Cc1[nH]cnc1CSCCNC(=N)NCCCc1c[nH]cn1` showed a Max response in experiment [1] of 98.7%. Also, the Potency in experiment [2] is 48.1.
For the compound `Cc1[nH]cnc1CSCC/N=C(\NC#N)NCCCc1c[nH]cn1`, the Kb at Histamine H2 receptor [3] is 0.575 µM.
